This passage reports inhibition results from PubChem BioAssay AID652075 (The Scripps Research Institute Molecular Screening Center, 2013).

For the assay, the target named is Voltage-gated inwardly rectifying potassium channel KCNH2 (Homo sapiens) (UniProt Q12809). Put plainly: KCNH2 channel binding inhibition – biochemical, radiometric, counter-screen for OPRK1 antagonist project, late-stage follow-up (AID 652075). As to conditions: hERG radioligand binding displacement, CEREP; at 10 µM; stronger effect = higher value. The method in brief:
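Material: hERG radioligand binding | Also added: Radiolabelled ligand, excess unlabelled ligand for nonspecific binding | Doses: Single test compound dose of 10 µM | Technique: Radioligand binding | Evaluation: Percent inhibition of specific binding versus control, negatives denoting stimulation | Control set: Excess unlabelled ligand for nonspecific binding | Replicates: Duplicate measurements per compound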
(A counterscreen serves to expose hits that act by an unwanted route or on another target.)

Activity calls are given as the source filed them.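 The calls were made as follows: active = hERG binding inhibition of 50% or more, or stimulation of 50% or more, shown as inhibition of -50% or lower; inactive = the rest.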

Voltage-gated inwardly rectifying potassium channel KCNH2 (Homo sapiens), sequence (Q12809 whole entry, looked up): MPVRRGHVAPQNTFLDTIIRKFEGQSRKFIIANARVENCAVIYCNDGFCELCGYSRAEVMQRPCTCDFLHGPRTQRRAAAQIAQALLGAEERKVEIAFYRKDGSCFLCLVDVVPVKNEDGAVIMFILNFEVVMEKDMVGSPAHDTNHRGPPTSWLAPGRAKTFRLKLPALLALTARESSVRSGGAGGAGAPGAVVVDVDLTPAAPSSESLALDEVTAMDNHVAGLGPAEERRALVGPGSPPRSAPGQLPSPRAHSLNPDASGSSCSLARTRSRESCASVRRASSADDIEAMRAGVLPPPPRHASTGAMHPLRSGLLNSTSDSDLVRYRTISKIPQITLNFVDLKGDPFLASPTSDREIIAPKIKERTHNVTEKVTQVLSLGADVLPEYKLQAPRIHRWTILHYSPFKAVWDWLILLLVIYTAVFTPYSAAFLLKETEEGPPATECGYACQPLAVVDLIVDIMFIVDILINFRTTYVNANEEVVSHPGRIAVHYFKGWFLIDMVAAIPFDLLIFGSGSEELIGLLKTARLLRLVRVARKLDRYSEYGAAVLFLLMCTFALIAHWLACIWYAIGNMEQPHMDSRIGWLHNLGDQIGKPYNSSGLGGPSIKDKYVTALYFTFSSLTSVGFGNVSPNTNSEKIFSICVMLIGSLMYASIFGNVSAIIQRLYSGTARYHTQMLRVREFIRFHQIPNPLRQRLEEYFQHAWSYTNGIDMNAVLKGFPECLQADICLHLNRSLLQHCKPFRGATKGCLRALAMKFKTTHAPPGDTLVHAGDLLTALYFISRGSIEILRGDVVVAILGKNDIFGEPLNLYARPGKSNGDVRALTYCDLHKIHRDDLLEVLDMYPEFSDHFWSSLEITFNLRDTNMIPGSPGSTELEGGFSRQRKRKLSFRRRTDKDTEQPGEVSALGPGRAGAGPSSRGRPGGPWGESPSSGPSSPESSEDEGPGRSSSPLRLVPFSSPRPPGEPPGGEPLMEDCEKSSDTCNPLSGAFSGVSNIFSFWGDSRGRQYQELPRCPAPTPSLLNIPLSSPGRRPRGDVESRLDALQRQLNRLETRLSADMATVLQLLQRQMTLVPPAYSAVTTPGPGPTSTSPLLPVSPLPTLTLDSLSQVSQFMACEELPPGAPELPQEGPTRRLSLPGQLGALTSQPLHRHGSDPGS

The term inhibition denotes the change of the read-out against control, counted positive when it falls. For the compound `COC(=O)c1cc(Br)cnc1N1CCC(NC2CCCCC2)C(O)C1` (stereo unspecified), the inhibition is 39.3% (inactive).
